Converted amounts (≈) assume the structure as drawn.
Legend:
Format in all cases: functional
Streptococcus pneumoniae [1] = assay: Antimicrobial activity against drug-resistant Streptococcus pneumoniae isolate 1635 after 14 passages with azithromycin measured after 10 antibiotic-free subculture by multi-step resistance selection technique
In short: (§1)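 Mutants selected by daily broth passage in subinhibitory drug in cation-adjusted Mueller-Hinton broth with 5% lysed horse blood. Stability was tested by 10 daily passages on blood agar without antibiotic, then macrodilution MIC.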

Streptococcus pneumoniae [2] = assay: Antimicrobial activity against drug-resistant Streptococcus pneumoniae isolate 3274 after 50 passages by multi-step resistance selection technique
In short: (§2)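 Daily serial passage in subinhibitory drug levels in 1 ml cation-adjusted Mueller-Hinton broth with 5% lysed horse blood; fresh broth for tigecycline. Each day, 10 μl were taken from the tube one to two dilutions below the MIC whose turbidity matched the growth control, and used to set the next MIC. MIC by macrodilution.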

Streptococcus pneumoniae [3] = assay: Antimicrobial activity against drug-resistant Streptococcus pneumoniae isolate 1077 after 29 passages with azithromycin measured after 10 antibiotic-free subculture by multi-step resistance selection technique; in short: as §1
Streptococcus pneumoniae [4] = assay: Antimicrobial activity against drug-resistant Streptococcus pneumoniae isolate 3665 after 50 passages by multi-step resistance selection technique
In short: (§3)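 Daily serial passage in broth at subinhibitory drug levels: 1 ml cation-adjusted Mueller-Hinton broth with 5% lysed horse blood; fresh broth for tigecycline. Each day 10 μl inoculum taken from the tube one to two dilutions below MIC matching growth-control turbidity, used to set next MIC. Continued until ≥8-fold MIC rise, minimum 14, maximum 50 passages; MIC read by macrodilution.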

Streptococcus pneumoniae [5] = assay: Antimicrobial activity against drug-resistant Streptococcus pneumoniae isolate 24 by NCCLS M7-A7 method
Streptococcus pneumoniae [6] = assay: Antimicrobial activity against drug-resistant Streptococcus pneumoniae isolate 3009 after 18 passages with levofloxacin measured after 10 antibiotic-free subculture by multi-step resistance selection technique; in short: as §1
Streptococcus pneumoniae [7] = assay: Antimicrobial activity against drug-resistant Streptococcus pneumoniae isolate 3243 after 29 passages with Telithromycin measured after 10 antibiotic-free subculture by multi-step resistance selection technique; in short: as §1
Streptococcus pneumoniae [8] = assay: Antimicrobial activity against drug-resistant Streptococcus pneumoniae isolate 3413 after 50 passages by multi-step resistance selection technique; in short: as §2
Streptococcus pneumoniae [9] = assay: Antimicrobial activity against drug-resistant Streptococcus pneumoniae isolate 3676 after 50 passages by multi-step resistance selection technique; in short: as §3
Streptococcus pneumoniae [10] = assay: Antimicrobial activity against drug-resistant Streptococcus pneumoniae isolate 3274 by NCCLS M7-A7 method
Streptococcus pneumoniae [11] = assay: Antimicrobial activity against drug-resistant Streptococcus pneumoniae isolate 2527 after 14 passages with gemifloxacin measured after 10 antibiotic-free subculture by multi-step resistance selection technique; in short: as §1
Streptococcus pneumoniae [12] = assay: Antimicrobial activity against drug-resistant Streptococcus pneumoniae isolate 1635 after 49 passages with clarithromycin measured after 10 antibiotic-free subculture by multi-step resistance selection technique
Streptococcus pneumoniae [13] = assay: Antimicrobial activity against drug-resistant Streptococcus pneumoniae isolate 3676 after 14 passages with Telithromycin measured after 10 antibiotic-free subculture by multi-step resistance selection technique
Streptococcus pneumoniae [14] = assay: Antimicrobial activity against drug-resistant Streptococcus pneumoniae isolate 37 by NCCLS M7-A7 method
Streptococcus pneumoniae [15] = assay: Antimicrobial activity against drug-resistant Streptococcus pneumoniae isolate 1076 after 35 passages with moxifloxacin measured after 10 antibiotic-free subculture by multi-step resistance selection technique; in short: as §1
Streptococcus pneumoniae [16] = assay: Antimicrobial activity against drug-resistant Streptococcus pneumoniae isolate 1077 after 15 passages with Telithromycin measured after 10 antibiotic-free subculture by multi-step resistance selection technique; in short: as §1
Streptococcus pneumoniae [17] = assay: Antimicrobial activity against drug-resistant Streptococcus pneumoniae isolate 3676 after 44 passages with clarithromycin measured after 10 antibiotic-free subculture by multi-step resistance selection technique
Streptococcus pneumoniae [18] = assay: Antimicrobial activity against drug-resistant Streptococcus pneumoniae isolate 3243 after 50 passages by multi-step resistance selection technique
In short: as §2, with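 “MIC. […]” for “MIC.”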

Streptococcus pneumoniae [19] = assay: Antimicrobial activity against drug-resistant Streptococcus pneumoniae isolate 3665 after 14 passages with Telithromycin measured after 10 antibiotic-free subculture by multi-step resistance selection technique
Streptococcus pneumoniae [20] = assay: Antimicrobial activity against drug-resistant Streptococcus pneumoniae isolate 37 after 14 passages with Telithromycin measured after 10 antibiotic-free subculture by multi-step resistance selection technique
Streptococcus pneumoniae [21] = assay: Antimicrobial activity against drug-resistant Streptococcus pneumoniae isolate 3243 after 33 passages with azithromycin measured after 10 antibiotic-free subculture by multi-step resistance selection technique; in short: as §1
Streptococcus pneumoniae [22] = assay: Antimicrobial activity against drug-resistant Streptococcus pneumoniae isolate 3009 after 19 passages with moxifloxacin measured after 10 antibiotic-free subculture by multi-step resistance selection technique; in short: as §1
Streptococcus pneumoniae [23] = assay: Antimicrobial activity against drug-resistant Streptococcus pneumoniae isolate 1635 after 14 passages with clindamycin measured after 10 antibiotic-free subculture by multi-step resistance selection technique
Streptococcus pneumoniae [24] = assay: Antimicrobial activity against drug-resistant Streptococcus pneumoniae isolate 3665 after 26 passages with clarithromycin measured after 10 antibiotic-free subculture by multi-step resistance selection technique
Streptococcus pneumoniae [25] = assay: Antimicrobial activity against drug-resistant Streptococcus pneumoniae isolate 3665 by NCCLS M7-A7 method
Streptococcus pneumoniae [26] = assay: Antimicrobial activity against drug-resistant Streptococcus pneumoniae isolate 1077 after 49 passages by multi-step resistance selection technique
In short: as §2, with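 “MIC. […]” for “MIC.”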

Streptococcus pneumoniae [27] = assay: Antimicrobial activity against drug-resistant Streptococcus pneumoniae isolate 2527 by NCCLS M7-A7 method
Streptococcus pneumoniae [28] = assay: Antimicrobial activity against drug-resistant Streptococcus pneumoniae isolate 1077 by NCCLS M7-A7 method
Streptococcus pneumoniae [29] = assay: Antimicrobial activity against drug-resistant Streptococcus pneumoniae isolate 3676 by NCCLS M7-A7 method
Streptococcus pneumoniae [30] = assay: Antimicrobial activity against drug-resistant Streptococcus pneumoniae isolate 24 after 50 passages with moxifloxacin measured after 10 antibiotic-free subculture by multi-step resistance selection technique; in short: as §1
Streptococcus pneumoniae [31] = assay: Antimicrobial activity against drug-resistant Streptococcus pneumoniae isolate 3243 by NCCLS M7-A7 method
Streptococcus pneumoniae [32] = assay: Antimicrobial activity against drug-resistant Streptococcus pneumoniae isolate 3413 by NCCLS M7-A7 method
Streptococcus pneumoniae [33] = assay: Antimicrobial activity against drug-resistant Streptococcus pneumoniae isolate 3243 after 20 passages with moxifloxacin measured after 10 antibiotic-free subculture by multi-step resistance selection technique; in short: as §1
Streptococcus pneumoniae [34] = assay: Antimicrobial activity against drug-resistant Streptococcus pneumoniae isolate 3676 after 50 passages with moxifloxacin measured after 10 antibiotic-free subculture by multi-step resistance selection technique
Streptococcus pneumoniae [35] = assay: Antimicrobial activity against drug-resistant Streptococcus pneumoniae isolate 3665 after 38 passages with moxifloxacin measured after 10 antibiotic-free subculture by multi-step resistance selection technique
Streptococcus pneumoniae [36] = assay: Antimicrobial activity against drug-resistant Streptococcus pneumoniae isolate 1635 after 14 passages by multi-step resistance selection technique
In short: as §2, with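 “MIC. […]” for “MIC.”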

Streptococcus pneumoniae [37] = assay: Antimicrobial activity against drug-resistant Streptococcus pneumoniae isolate 2527 after 20 passages with azithromycin measured after 10 antibiotic-free subculture by multi-step resistance selection technique; in short: as §1
Streptococcus pneumoniae [38] = assay: Antimicrobial activity against drug-resistant Streptococcus pneumoniae isolate 3274 after 48 passages with Telithromycin measured after 10 antibiotic-free subculture by multi-step resistance selection technique; in short: as §1
Streptococcus pneumoniae [39] = assay: Antimicrobial activity against drug-resistant Streptococcus pneumoniae isolate 3009 after 50 passages by multi-step resistance selection technique
In short: as §2, with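 “MIC. […]” for “MIC.”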

Streptococcus pneumoniae [40] = assay: Antimicrobial activity against drug-resistant Streptococcus pneumoniae isolate 3243 after 41 passages with clarithromycin measured after 10 antibiotic-free subculture by multi-step resistance selection technique
Streptococcus pneumoniae [41] = assay: Antimicrobial activity against drug-resistant Streptococcus pneumoniae isolate 1635 by NCCLS M7-A7 method
Streptococcus pneumoniae [42] = assay: Antimicrobial activity against drug-resistant Streptococcus pneumoniae isolate 24 after 14 passages with Telithromycin measured after 10 antibiotic-free subculture by multi-step resistance selection technique; in short: as §1
Streptococcus pneumoniae [43] = assay: Antimicrobial activity against drug-resistant Streptococcus pneumoniae isolate 3009 after 25 passages with clarithromycin measured after 10 antibiotic-free subculture by multi-step resistance selection technique
Streptococcus pneumoniae [44] = assay: Antimicrobial activity against drug-resistant Streptococcus pneumoniae isolate 1077 after 49 passages with clindamycin measured after 10 antibiotic-free subculture by multi-step resistance selection technique
Streptococcus pneumoniae [45] = assay: Antimicrobial activity against drug-resistant Streptococcus pneumoniae isolate 1076 after 14 passages with Telithromycin measured after 10 antibiotic-free subculture by multi-step resistance selection technique; in short: as §1
Streptococcus pneumoniae [46] = assay: Antimicrobial activity against drug-resistant Streptococcus pneumoniae isolate 1076 by NCCLS M7-A7 method
Streptococcus pneumoniae [47] = assay: Antimicrobial activity against drug-resistant Streptococcus pneumoniae isolate 3413 after 30 passages with Telithromycin measured after 10 antibiotic-free subculture by multi-step resistance selection technique; in short: as §1
Streptococcus pneumoniae [48] = assay: Antimicrobial activity against drug-resistant Streptococcus pneumoniae isolate 3009 by NCCLS M7-A7 method
Streptococcus pneumoniae [49] = assay: Antimicrobial activity against drug-resistant Streptococcus pneumoniae isolate 3009 after 21 passages with gemifloxacin measured after 10 antibiotic-free subculture by multi-step resistance selection technique; in short: as §1
Streptococcus pneumoniae [50] = assay: Antimicrobial activity against drug-resistant Streptococcus pneumoniae isolate 2527 after 50 passages by multi-step resistance selection technique
In short: as §2, with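 “MIC. […]” for “MIC.”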

CCC[C@@H]1C[C@@H](C(=O)N[C@@H]([C@H]2O[C@H](SC)[C@H](O)[C@@H](O)[C@H]2O)[C@H](C)Cl)N(C)C1 [CLINDAMYCIN] was tested, and the MIC (Streptococcus pneumoniae [1]) was 0.03 µg/mL (≈ 0.0706 µM), the MIC (Streptococcus pneumoniae [2]) was 0.008 µg/mL (≈ 0.0188 µM) and the MIC (Streptococcus pneumoniae [3]) was 4 µg/mL (≈ 9.41 µM). The MIC (Streptococcus pneumoniae [4]) was 0.03 µg/mL (≈ 0.0706 µM), the MIC (Streptococcus pneumoniae [5]) was greater than 64 µg/mL and the MIC (Streptococcus pneumoniae [6]) was 0.5 µg/mL (≈ 1.18 µM). For the same compound, the MIC (Streptococcus pneumoniae [7]) was 0.03 µg/mL (≈ 0.0706 µM), the MIC (Streptococcus pneumoniae [8]) was 0.008 µg/mL (≈ 0.0188 µM) and the MIC (Streptococcus pneumoniae [9]) was 0.016 µg/mL (≈ 0.0376 µM). It also gave an MIC (Streptococcus pneumoniae [10]) of 0.016 µg/mL (≈ 0.0376 µM), an MIC (Streptococcus pneumoniae [11]) of 0.016 µg/mL (≈ 0.0376 µM) and an MIC (Streptococcus pneumoniae [12]) of 0.25 µg/mL (≈ 0.588 µM). The MIC (Streptococcus pneumoniae [13]) was 0.03 µg/mL (≈ 0.0706 µM), the MIC (Streptococcus pneumoniae [14]) was greater than 64 µg/mL and the MIC (Streptococcus pneumoniae [15]) was greater than 64 µg/mL. The MIC (Streptococcus pneumoniae [16]) was 8 µg/mL (≈ 18.8 µM), the MIC (Streptococcus pneumoniae [17]) was 0.06 µg/mL (≈ 0.141 µM) and the MIC (Streptococcus pneumoniae [18]) was 0.03 µg/mL (≈ 0.0706 µM). The MIC (Streptococcus pneumoniae [19]) was 0.03 µg/mL (≈ 0.0706 µM), the MIC (Streptococcus pneumoniae [20]) was greater than 64 µg/mL and the MIC (Streptococcus pneumoniae [21]) was 0.016 µg/mL (≈ 0.0376 µM). The MIC (Streptococcus pneumoniae [22]) was 0.5 µg/mL (≈ 1.18 µM), the MIC (Streptococcus pneumoniae [23]) was greater than 64 µg/mL and the MIC (Streptococcus pneumoniae [24]) was 0.03 µg/mL (≈ 0.0706 µM). For the same compound, the MIC (Streptococcus pneumoniae [25]) was 0.016 µg/mL (≈ 0.0376 µM), the MIC (Streptococcus pneumoniae [26]) was 4 µg/mL (≈ 9.41 µM) and the MIC (Streptococcus pneumoniae [27]) was 0.008 µg/mL (≈ 0.0188 µM). The MIC (Streptococcus pneumoniae [28]) was 0.016 µg/mL (≈ 0.0376 µM), the MIC (Streptococcus pneumoniae [29]) was 0.03 µg/mL (≈ 0.0706 µM) and the MIC (Streptococcus pneumoniae [30]) was greater than 64 µg/mL. For the same compound, the MIC (Streptococcus pneumoniae [31]) was 0.016 µg/mL (≈ 0.0376 µM), the MIC (Streptococcus pneumoniae [32]) was 0.016 µg/mL (≈ 0.0376 µM) and the MIC (Streptococcus pneumoniae [33]) was 0.016 µg/mL (≈ 0.0376 µM). The MIC (Streptococcus pneumoniae [34]) was 0.016 µg/mL (≈ 0.0376 µM), the MIC (Streptococcus pneumoniae [35]) was 0.03 µg/mL (≈ 0.0706 µM) and the MIC (Streptococcus pneumoniae [36]) was greater than 64 µg/mL. For the same compound, the MIC (Streptococcus pneumoniae [37]) was 0.06 µg/mL (≈ 0.141 µM), the MIC (Streptococcus pneumoniae [38]) was 0.016 µg/mL (≈ 0.0376 µM) and the MIC (Streptococcus pneumoniae [39]) was 2 µg/mL (≈ 4.71 µM). The MIC (Streptococcus pneumoniae [40]) was 1 µg/mL (≈ 2.35 µM), the MIC (Streptococcus pneumoniae [41]) was 0.06 µg/mL (≈ 0.141 µM) and the MIC (Streptococcus pneumoniae [42]) was greater than 64 µg/mL. It also gave an MIC (Streptococcus pneumoniae [43]) of 1 µg/mL (≈ 2.35 µM), an MIC (Streptococcus pneumoniae [44]) of 8 µg/mL (≈ 18.8 µM) and an MIC (Streptococcus pneumoniae [45]) greater than 64 µg/mL. For the same compound, the MIC (Streptococcus pneumoniae [46]) was 64 µg/mL (≈ 151 µM), the MIC (Streptococcus pneumoniae [47]) was 0.06 µg/mL (≈ 0.141 µM) and the MIC (Streptococcus pneumoniae [48]) was 1 µg/mL (≈ 2.35 µM). It also gave an MIC (Streptococcus pneumoniae [49]) of 0.5 µg/mL (≈ 1.18 µM) and an MIC (Streptococcus pneumoniae [50]) of 0.016 µg/mL (≈ 0.0376 µM).

From ChEMBL document CHEMBL1151428, “Capability of 11 antipneumococcal antibiotics to select for resistance by multistep and single-step methodologies” (2007)
